Test results: ChEMBL document CHEMBL1221230, “Inhibition of eukaryotic translation elongation by cycloheximide and lactimidomycin” (Nat Chem Biol, 2010)
Calls of active or inactive are those of the source. No cut-off for these calls is given here.

Tests used:
MCF-10A = assay: Anticancer activity against human MCF10A cells after 24 hrs by [3H]thymidine incorporation assay; format: functional, cell-based
Saccharomyces cerevisiae [1] = assay: Antimicrobial activity against Saccharomyces cerevisiae JB503; format: functional, organism-based
Summary of the method: (§1)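 Four isogenic S. cerevisiae strain pairs, each differing only by presence or absence of cyh2, exposed to varying compound concentrations; growth read by optical density; IC50 derived per strain, resistance as ratio between paired strains.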

Saccharomyces cerevisiae [2] = assay: Antimicrobial activity against Saccharomyces cerevisiae BY724 expressing ribosomal protein cyh2 and harboring mutation in rpl28; format: functional, organism-based; summary of the method: as §1
Saccharomyces cerevisiae [3] = assay: Antimicrobial activity against Saccharomyces cerevisiae JB281; format: functional, organism-based; summary of the method: as §1
Saccharomyces cerevisiae [4] = assay: Antimicrobial activity against Saccharomyces cerevisiae BY740 expressing ribosomal protein cyh2 and harboring mutation in rpl28; format: functional, organism-based; summary of the method: as §1
Saccharomyces cerevisiae [5] = assay: Fold resistance, ratio of IC50 Saccharomyces cerevisiae J407alpha expressing ribosomal protein cyh2 and harboring mutation in rpl28 to IC50 for Saccharomyces cerevisiae J47alpha; format: functional; summary of the method: as §1
HEK-293T = assay: Effect on polyribosome profiling in human HEK293T cells assessed as depletion of polysomes at 50 uM after 30 mins by spectrophotometry; format: functional, cell-based
Summary of the method: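 HEK 293T cells treated 30 min with compound, then lysed; lysates centrifuged through 15–45% sucrose gradient to give polysome profiles.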

[6] = Inhibition of elF4A-mediated renilla luciferase translational activity at 200 to 2000 nM in presence of HCV IRES element
Jurkat = assay: Antiproliferative activity against human Jurkat cells assessed as incorporation of [3H]thymidine in nuclear DNA at 2.5 uM after 24 hrs by scintillation counting; format: functional, cell-based
Summary of the method: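 Each of three tumour cell lines incubated with compound at 2.5 μM for 24 h, then [³H]thymidine added to monitor DNA synthesis; initial proliferation screen.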

[7] = target: Elongation factor 2 (Homo sapiens) (UniProt P13639); assay: Inhibition of eEF2-mediated tRNA translocation assessed as inhibition of polyphenylalanine synthesis at 200 uM after 10 mins by scintillation counting
[8] = target: Elongation factor 2 (Homo sapiens) (UniProt P13639); assay: Inhibition of eEF2-mediated tRNA translocation assessed as inhibition of phenylalanyl puromycin formation
Summary of the method: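 Set up as eEF1A binding assay but with GTP; 5 min at 37°C, compound added to 200 μM final, 5 min at room temperature, then eEF2, puromycin and GTP added; 10 min at 37°C; ethyl acetate-extractable phenylalanyl-puromycin counted by scintillation.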

Saccharomyces cerevisiae [9] = assay: Antimicrobial activity against Saccharomyces cerevisiae J407alpha expressing ribosomal protein cyh2 and harboring mutation in rpl28; format: functional, organism-based; summary of the method: as §1
HCC1937 = assay: Anticancer activity against human HCC1937 cells after 24 hrs by [3H]thymidine incorporation assay; format: functional, cell-based

**Q.** Which results are given for C/C(=C\[C@H](C)C(=O)C[C@H](O)CC1CC(=O)NC(=O)C1)[C@@H]1OC(=O)/C=C/CC/C=C/C=C\[C@@H]1C [LACTIMIDOMYCIN]?
**A.** Activity (MCF-10A): Active; IC50 (Saccharomyces cerevisiae [1]): 0.058 µM; IC50 (Saccharomyces cerevisiae [2]): 6.53 µM; IC50 (Saccharomyces cerevisiae [3]): 0.059 µM; IC50 (Saccharomyces cerevisiae [4]): 1.21 µM; Ratio IC50 (Saccharomyces cerevisiae [5]): 241; Activity (HEK-293T): Active; inhibition [6]: Active; Activity (Jurkat): inactive; inhibition [7]: Active; inhibition [8]: Active; IC50 (Saccharomyces cerevisiae [9]): 1.11 µM; Activity (HCC1937): Active
